SMILES strings stand for the structures.

Test [1] can be described thus: Relative affinity for delta and mu receptors. The method in brief:
(§1)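 Selectivity ratio = DADLE IC50 ratio (MVD) divided by morphine or EK IC50 ratio (GPI), with 100 nM antagonist. Where an IC50 ratio was below or near unity, a value of 1 was used.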

For test [2], the target named is Delta-type opioid receptor (Mus musculus) (UniProt P32300). Nature of the test: Antagonism of antinociceptive effect of DPDPE against delta 1 opioid receptor in male ICR mice at a sc dose of 16 umol/kg. It counts as functional, organism-based. In a few lines:
(§2)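 Male ICR mice, tail-flick antinociception. Antagonist given sc at the stated dose (µmol/kg), pretreatment timed so peak antagonism coincides with the agonist's peak antinociceptive response. Agonists: DPDPE (δ1), DSLET (δ2), morphine (µ), U50488 (κ). ED50 ratio = agonist ED50 with sc antagonist divided by control ED50, with 95% confidence limits.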

For test [3] the target is unchanged. Nature of the test: Antagonism of antinociceptive effect of DSLET against delta 2 opioid receptor in male ICR mice at a sc dose of 16 umol/kg. In kind it is functional, organism-based. In a few lines:
as §2

Test [4] concerns the target Kappa-type opioid receptor (Cavia porcellus) (UniProt P41144). Nature of the test: Inhibition of ethylketazocine binding to Opioid receptor kappa 1 of guinea pig ileal longitudinal muscle. The method in brief: (§3)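 Electrically stimulated smooth muscle: guinea pig ileal longitudinal muscle with morphine or ethylketazocine, mouse vas deferens with DADLE. Antagonist 100 nM incubated 15 min (30 min in footnoted cases) before agonist. IC50 ratio = agonist IC50 with antagonist divided by control IC50 in the same preparation; mean ± SEM, n shown.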

Test [5] can be described thus: Relative affinity for delta and kappa receptors. In a few lines: as §1
In test [6] the target is Kappa-type opioid receptor (Mus musculus) (UniProt P33534). Nature of the test: Antagonism of antinociceptive effect of U-50,488 against Opioid receptor kappa 1 in male ICR mice at a sc dose of 16 umol/kg. It counts as functional, organism-based. In a few lines:
as §2

For test [7], the target named is Mu-type opioid receptor (Cavia porcellus) (UniProt P97266). Kind of test: Inhibition of morphine binding to Opioid receptor mu 1 of guinea pig ileal longitudinal muscle. In a few lines:
as §3

For test [8], the target named is Delta-type opioid receptor (Mus musculus) (UniProt P32300). Kind of test: Inhibition of DADLE binding to Opioid receptor delta 1 of mouse vas deferens. In a few lines:
as §3

The target in test [9] is Mu-type opioid receptor (Mus musculus) (UniProt P42866). Kind of test: Antagonism of antinociceptive effect of morphine against Opioid receptor mu 1 in male ICR mice at a sc dose of 16 umol/kg. It counts as functional, organism-based. The method in brief: as §2
Sequence of Mu-type opioid receptor (Mus musculus) (P42866 whole entry): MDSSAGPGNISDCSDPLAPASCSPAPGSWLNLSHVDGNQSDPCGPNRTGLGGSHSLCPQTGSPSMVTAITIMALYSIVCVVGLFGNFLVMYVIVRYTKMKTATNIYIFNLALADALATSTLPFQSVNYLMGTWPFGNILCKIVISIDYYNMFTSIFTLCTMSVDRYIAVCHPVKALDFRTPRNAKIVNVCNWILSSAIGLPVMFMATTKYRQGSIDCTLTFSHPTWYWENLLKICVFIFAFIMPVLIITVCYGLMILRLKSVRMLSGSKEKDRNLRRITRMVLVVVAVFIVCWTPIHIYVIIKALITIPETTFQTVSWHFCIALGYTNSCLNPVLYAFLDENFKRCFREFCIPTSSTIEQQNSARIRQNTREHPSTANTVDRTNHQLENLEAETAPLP
In test [10] the target is Delta-type opioid receptor (Mus musculus) (UniProt P32300). Nature of the test: Antagonism of antinociceptive effect of DSLET against delta 2 opioid receptor in male ICR mice at a sc dose of 5 umol/kg. It counts as functional, organism-based. The method in brief: as §2
Sequence of Delta-type opioid receptor (Mus musculus) (P32300 whole entry): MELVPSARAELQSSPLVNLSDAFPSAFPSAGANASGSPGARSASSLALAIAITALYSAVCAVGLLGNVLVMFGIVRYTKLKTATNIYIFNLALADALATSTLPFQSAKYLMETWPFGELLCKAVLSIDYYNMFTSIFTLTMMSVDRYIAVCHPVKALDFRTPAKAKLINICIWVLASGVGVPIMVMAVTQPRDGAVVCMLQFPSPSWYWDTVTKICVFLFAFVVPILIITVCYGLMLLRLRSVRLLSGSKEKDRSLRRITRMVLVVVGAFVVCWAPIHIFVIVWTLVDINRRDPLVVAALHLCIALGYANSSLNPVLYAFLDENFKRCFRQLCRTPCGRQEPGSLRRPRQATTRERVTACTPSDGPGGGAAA
For test [11] the target is unchanged. Kind of test: Antagonism of antinociceptive effect of DPDPE against delta 1 opioid receptor in male ICR mice at a sc dose of 5 umol/kg. It counts as functional, organism-based. The method in brief: as §2
For test [12], the target named is Mu-type opioid receptor (Mus musculus) (UniProt P42866). Nature of the test: Antagonism of antinociceptive effect of morphine against Opioid receptor mu 1 in male ICR mice at a sc dose of 5 umol/kg. It counts as functional, organism-based. In a few lines: as §2
The target of test [13] is Kappa-type opioid receptor (Mus musculus) (UniProt P33534). Kind of test: Antagonism of antinociceptive effect of U-50,488 against kOpioid receptor kappa 1 in male ICR mice at a sc dose of 5 umol/kg. In kind it is functional, organism-based. In a few lines:
as §2

For test [14] the target is unchanged. Nature of the test: Antagonism of antinociceptive effect of U-50,488 against kOpioid receptor kappa 1 in male ICR mice at a sc dose of 16 umol/kg. In kind it is functional, organism-based. In a few lines:
as §2

Test [15] has the same target. Kind of test: Antagonism of antinociceptive effect of U-50,488 against Opioid receptor kappa 1 in male ICR mice at a sc dose of 5 umol/kg. It counts as functional, organism-based. In a few lines: as §2
Test [16] deals with Mu-type opioid receptor (Mus musculus) (UniProt P42866). Kind of test: Antagonism of antinociceptive effect of morphine against Opioid receptor mu 1 in male ICR mice at a sc dose of 5 umol/kg. In kind it is functional, organism-based. In a few lines: as §2

Sequence of Kappa-type opioid receptor (Cavia porcellus) (P41144 whole entry): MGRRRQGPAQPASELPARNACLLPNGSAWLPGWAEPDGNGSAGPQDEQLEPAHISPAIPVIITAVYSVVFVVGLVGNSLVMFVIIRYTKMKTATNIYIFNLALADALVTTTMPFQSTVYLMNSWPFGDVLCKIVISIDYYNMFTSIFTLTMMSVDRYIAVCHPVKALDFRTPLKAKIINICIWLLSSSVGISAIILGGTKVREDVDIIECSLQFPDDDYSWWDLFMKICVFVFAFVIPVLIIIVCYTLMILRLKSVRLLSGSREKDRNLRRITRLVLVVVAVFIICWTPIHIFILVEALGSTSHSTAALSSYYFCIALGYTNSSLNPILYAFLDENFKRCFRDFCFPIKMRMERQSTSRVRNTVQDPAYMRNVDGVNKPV
Sequence of Kappa-type opioid receptor (Mus musculus) (P33534 whole entry): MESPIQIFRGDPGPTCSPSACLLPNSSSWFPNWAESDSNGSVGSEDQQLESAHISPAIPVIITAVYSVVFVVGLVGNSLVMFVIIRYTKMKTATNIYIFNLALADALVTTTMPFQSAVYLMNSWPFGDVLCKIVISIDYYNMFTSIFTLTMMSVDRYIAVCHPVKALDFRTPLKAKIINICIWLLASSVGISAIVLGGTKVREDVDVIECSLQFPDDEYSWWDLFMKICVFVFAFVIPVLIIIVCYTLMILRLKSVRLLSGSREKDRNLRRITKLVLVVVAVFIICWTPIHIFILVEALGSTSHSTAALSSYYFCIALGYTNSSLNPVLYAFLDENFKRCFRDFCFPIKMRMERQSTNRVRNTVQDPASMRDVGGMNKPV
Sequence of Mu-type opioid receptor (Cavia porcellus) (P97266 whole entry): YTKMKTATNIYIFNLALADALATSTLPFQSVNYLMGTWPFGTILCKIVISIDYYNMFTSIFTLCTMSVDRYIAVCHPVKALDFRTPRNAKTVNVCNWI

In the case of `O=C1/C(=C\c2ccccc2)C[C@@]2(O)[C@H]3Cc4ccc(O)c5c4[C@@]2(CCN3CC2CC2)[C@H]1O5`, the Selectivity ratio in [1] was 2.7; in test [5] it was 17.5. The ED50 ratio worked out at 16.8 in [2], 9.6 in [3], 1.8 in [6] and 5.7 in test [9]. For the same compound, the IC50 ratio in test [4] is 2; in test [7], 13.1; in test [8], 35.

As for `O=C1/C(=C\c2ccc(-c3ccc4ccccc4c3)cc2)C[C@@]2(O)C3Cc4ccc(O)c5c4C2(CCN3CC2CC2)[C@H]1O5` (stereo not given in full), the Selectivity ratio in test [1] came to 3.5; in test [5], 11.6. Further, the IC50 ratio stood at 1.07 in test [4], 3.32 in test [7] and 11.6 in test [8].

For `O=C1/C(=C\c2ccc([N+](=O)[O-])cc2)C[C@@]2(O)C3Cc4ccc(O)c5c4C2(CCN3CC2CC2)[C@H]1O5` (stereo not given in full), the figures for the Selectivity ratio in test [1] and in test [5] were 0.4 and 1.9, respectively. For the same compound, the IC50 ratio in test [4] is 1.07; in test [7], 4.42; in test [8] it was 1.9.

Consider `O=C1/C(=C\c2ccccc2F)C[C@@]2(O)C3Cc4ccc(O)c5c4C2(CCN3CC2CC2)[C@H]1O5` (stereo not given in full), for which the Selectivity ratio in test [1] was 4.4; in test [5] it was 10.3. Also, the IC50 ratio is 1.65 in [4], 3.86 in test [7] and 17 in test [8].

Consider `O=C1/C(=C\c2cccc([N+](=O)[O-])c2)C[C@@]2(O)C3Cc4ccc(O)c5c4C2(CCN3CC2CC2)[C@H]1O5` (stereo not given in full), for which the Selectivity ratio in [1] and in [5] was 5.2 in each case. Besides, the IC50 ratio came to 0.5 in test [4], 1.15 in test [7] and 5.18 in test [8].

Regarding `O=C1/C(=C\c2cccc(F)c2)C[C@@]2(O)C3Cc4ccc(O)c5c4C2(CCN3CC2CC2)[C@H]1O5` (stereo not given in full), the Selectivity ratio in test [1] is 2.1; in [5], 12.9. The IC50 ratio in test [4] turned out to be 1.26; in test [7], 7.83; in test [8], 16.3.

`O=C1/C(=C\c2ccc(F)cc2)C[C@@]2(O)C3Cc4ccc(O)c5c4C2(CCN3CC2CC2)[C@H]1O5` (stereo not given in full): the Selectivity ratio in [1] turned out to be 0.9; in test [5], 1.1. In addition, the results for the IC50 ratio in [4], in [7] and in test [8] were 1.86, 2.23 and 2.01, respectively.

On to `COc1cccc(/C=C2/C[C@@]3(O)C4Cc5ccc(O)c6c5C3(CCN4CC3CC3)[C@@H](O6)C2=O)c1` (stereo not given in full), for which the Selectivity ratio came to 2.8 in [1] and 18 in [5]. The IC50 ratio in [4] came to 0.95; in test [7], 6.44; in test [8] it was 18.

Turning to `COc1ccccc1/C=C1/C[C@@]2(O)C3Cc4ccc(O)c5c4C2(CCN3CC2CC2)[C@@H](O5)C1=O` (stereo not given in full), the ED50 ratio in test [10] worked out at 0.8; in [11] it was 2; in test [2] it was 11.1; in test [3] it was 6.8; in test [12], 1.03; in [13] it was 0.47. Also, the ED50 ratio in test [14] is 0.84; in [9], 5.8. The Selectivity ratio in test [1] stood at 14.1; in test [5], 120. Moreover, the IC50 ratio in test [4] came to 1.05; in test [7] it was 8.49; in test [8], 120.

Consider `O=C1/C(=C\c2ccc(-c3cccc4ccccc34)cc2)C[C@@]2(O)C3Cc4ccc(O)c5c4C2(CCN3CC2CC2)[C@H]1O5` (stereo not given in full), for which the Selectivity ratio in test [1] is 10.3; in test [5], 6.9. In addition, the IC50 ratio was 1.85 in [4], 1.23 in [7] and 12.7 in test [8].

Consider `COc1ccc(/C=C2/C[C@@]3(O)C4Cc5ccc(O)c6c5C3(CCN4CC3CC3)[C@@H](O6)C2=O)cc1` (stereo not given in full), for which the Selectivity ratio in test [1] stood at 1.5; in [5], 5.5. The results for the IC50 ratio in test [4], in test [7] and in test [8] were 0.92, 3.75 and 5.52, respectively.

On to `Cc1ccc(/C=C2/C[C@@]3(O)C4Cc5ccc(O)c6c5C3(CCN4CC3CC3)[C@@H](O6)C2=O)cc1` (stereo not given in full), for which the Selectivity ratio in test [1] turned out to be 3.2; in test [5], 9.1. Besides, the values for the IC50 ratio in test [4], in [7] and in test [8] were 2.45, 7.05 and 22.3, respectively.

In the case of `COC(=O)c1ccc(/C=C2/C[C@@]3(O)C4Cc5ccc(O)c6c5C3(CCN4CC3CC3)[C@@H](O6)C2=O)cc1` (stereo not given in full), the values for the Selectivity ratio in test [1] and in test [5] were 3.8 and 14.6, respectively. Further, the results for the IC50 ratio in test [4], in test [7] and in test [8] were 0.62, 3.81 and 14.6, respectively.

With `O=C1/C(=C\c2ccccc2Cl)C[C@@]2(O)C3Cc4ccc(O)c5c4C2(CCN3CC2CC2)[C@H]1O5` (stereo not given in full), the ED50 ratio in [10] came to 0.87; in test [11], 3.7; in [2], 11.4; in [3] it was 7.2; in [15], 0.73; in test [16] it was 0.53. Moreover, the ED50 ratio came to 0.9 in test [6] and 7.1 in test [9]. Moreover, the Selectivity ratio in test [1] and in test [5] was 130 throughout. In addition, the IC50 ratio is 0.85 in test [4], 1.34 in test [7] and 130 in test [8].

The values are drawn from ChEMBL document CHEMBL1131147, “7-Arylidenenaltrexones as selective delta1 opioid receptor antagonists” (J Med Chem, 1998).
